Source: ChEMBL document CHEMBL1772950, “Solid phase synthesis and biological activity of tuftsin conjugates” (J Med Chem, 2011)
pIC50: −log10 of the molar value. Calls of active or inactive are those of the source. No cut-off for these calls is given here. Residues, ends and D or L forms follow the SMILES beside them. *: point of attachment. Acridin9yl(1-NO2,4-Me) = Cc1ccc([N+](=O)[O-])c2c(*)c3ccccc3nc12; X1 = O=C(c1ccc([N+](=O)[O-])c2c(=O)c3ccccc3[nH]c12)*; Acridone(4-CO) = O=C(c1cccc2c(=O)c3ccccc3[nH]c12)*; X2 = O=[N+]([O-])c1cccc2nc3ccccc3c(*)c12; Ahx = NCCCCCC(=O)O; GABA = NCCCC(=O)O; βAla = NCCC(=O)O

Legend:
A549 [1] = test: Anticancer activity against human A549 cells assessed as cell viability by MTT assay; format: functional, cell-based
Procedure, shortened: (§1)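 Cells kept in RPMI 1640 with 10% FBS, 2 mM L-glutamine, penicillin/streptomycin, 37 °C, 5% CO2. Exponentially growing cells exposed continuously to a range of concentrations (10 mM DMSO stocks) for three to four generation times. MTT added for 4 h at 37 °C; formazan read on plate reader. IC50 taken from survival–dose curves versus untreated controls. At least two independent experiments, each in duplicate.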

HL-60 [2] = test: Anticancer activity against human HL60 cells assessed as cell viability by MTT assay; format: functional, cell-based; procedure, shortened: as §1
HL-60 [3] = test: Induction apoptosis in human HL60 cells assessed as change in nuclear morphology at 25 uM after 24 to 72 hrs by fluorescence microscopy; format: functional, cell-based
HL-60 [4] = test: Cell cycle arrest in human HL60 cells assessed as accumulation at early S phase after 72 hrs by flow cytometry; format: functional, cell-based
A549 [5] = test: Cell cycle arrest in human A549 cells assessed as accumulation at M phase after 72 hrs by flow cytometry; format: functional, cell-based
A549 [6] = test: Cell cycle arrest in human A549 cells assessed as accumulation at early S phase after 72 hrs by flow cytometry; format: functional, cell-based
A549 [7] = test: Cell cycle arrest in human A549 cells assessed as accumulation at G2 phase after 72 hrs by flow cytometry; format: functional, cell-based
HL-60 [8] = test: Cell cycle arrest in human HL60 cells assessed as accumulation at G2 phase after 72 hrs by flow cytometry; format: functional, cell-based
HL-60 [9] = test: Cell cycle arrest in human HL60 cells assessed as accumulation at M phase after 72 hrs by flow cytometry; format: functional, cell-based
HL-60 [10] = test: Cell cycle arrest in human HL60 cells assessed as accumulation at S phase after 24 hrs by flow cytometry; format: functional, cell-based
HL-60 [11] = test: Cell cycle arrest in human HL60 cells assessed as accumulation at G2 phase after 24 hrs by flow cytometry; format: functional, cell-based
HL-60 [12] = test: Cell cycle arrest in human HL60 cells assessed as accumulation at M phase after 24 hrs by flow cytometry; format: functional, cell-based
A549 [13] = test: Cell cycle arrest in human A549 cells assessed as accumulation at G2 phase after 24 hrs by flow cytometry; format: functional, cell-based
A549 [14] = test: Cell cycle arrest in human A549 cells assessed as accumulation at M phase after 24 hrs by flow cytometry; format: functional, cell-based
A549 [15] = test: Cell cycle arrest in human A549 cells assessed as accumulation at S phase after 24 hrs by flow cytometry; format: functional, cell-based
[16] = target: DNA topoisomerase II alpha (Homo sapiens) (UniProt P11388); test: Inhibition of human topoisomerase II mediated DNA relaxation at 1 to 100 uM
[17] = target: T1, DNA topoisomerase 1 (Homo sapiens) (UniProt P11387); test: Inhibition of human topoisomerase I mediated DNA relaxation at 1 to 100 uM
T1 sequence (whole entry): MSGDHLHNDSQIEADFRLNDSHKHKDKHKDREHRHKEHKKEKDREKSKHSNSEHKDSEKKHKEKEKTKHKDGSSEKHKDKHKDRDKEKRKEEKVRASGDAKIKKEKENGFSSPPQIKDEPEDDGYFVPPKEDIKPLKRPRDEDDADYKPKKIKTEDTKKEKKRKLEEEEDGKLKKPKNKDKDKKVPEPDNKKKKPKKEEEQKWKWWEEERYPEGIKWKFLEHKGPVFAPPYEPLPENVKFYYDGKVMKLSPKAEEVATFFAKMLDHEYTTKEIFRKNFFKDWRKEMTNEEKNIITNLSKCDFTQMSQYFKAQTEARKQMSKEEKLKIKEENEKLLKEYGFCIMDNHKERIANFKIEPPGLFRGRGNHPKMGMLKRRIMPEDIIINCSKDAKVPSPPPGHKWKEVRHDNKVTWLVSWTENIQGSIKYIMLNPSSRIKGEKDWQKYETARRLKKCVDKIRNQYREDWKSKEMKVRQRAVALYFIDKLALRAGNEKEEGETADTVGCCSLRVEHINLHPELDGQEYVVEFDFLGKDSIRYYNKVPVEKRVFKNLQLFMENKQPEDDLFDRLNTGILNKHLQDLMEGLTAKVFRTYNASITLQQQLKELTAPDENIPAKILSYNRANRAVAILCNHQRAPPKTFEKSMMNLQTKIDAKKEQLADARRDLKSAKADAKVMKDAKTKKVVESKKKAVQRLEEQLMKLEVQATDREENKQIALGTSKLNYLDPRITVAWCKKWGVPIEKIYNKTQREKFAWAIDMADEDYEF
Procedure, shortened: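 Relaxation of 200 ng supercoiled pBR322 DNA by purified human topoisomerase I, in 10 mM Tris-HCl pH 7.5, 7.5 mM MgCl2, 60 mM KCl. Run 30 min at 37 °C, stopped with SDS/EDTA loading buffer. Products resolved on 1.2% agarose in TBE at 0.5 V/cm for 18 h, stained with ethidium bromide, imaged under UV.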

DNA topoisomerase II alpha (Homo sapiens), sequence (P11388 whole entry, looked up): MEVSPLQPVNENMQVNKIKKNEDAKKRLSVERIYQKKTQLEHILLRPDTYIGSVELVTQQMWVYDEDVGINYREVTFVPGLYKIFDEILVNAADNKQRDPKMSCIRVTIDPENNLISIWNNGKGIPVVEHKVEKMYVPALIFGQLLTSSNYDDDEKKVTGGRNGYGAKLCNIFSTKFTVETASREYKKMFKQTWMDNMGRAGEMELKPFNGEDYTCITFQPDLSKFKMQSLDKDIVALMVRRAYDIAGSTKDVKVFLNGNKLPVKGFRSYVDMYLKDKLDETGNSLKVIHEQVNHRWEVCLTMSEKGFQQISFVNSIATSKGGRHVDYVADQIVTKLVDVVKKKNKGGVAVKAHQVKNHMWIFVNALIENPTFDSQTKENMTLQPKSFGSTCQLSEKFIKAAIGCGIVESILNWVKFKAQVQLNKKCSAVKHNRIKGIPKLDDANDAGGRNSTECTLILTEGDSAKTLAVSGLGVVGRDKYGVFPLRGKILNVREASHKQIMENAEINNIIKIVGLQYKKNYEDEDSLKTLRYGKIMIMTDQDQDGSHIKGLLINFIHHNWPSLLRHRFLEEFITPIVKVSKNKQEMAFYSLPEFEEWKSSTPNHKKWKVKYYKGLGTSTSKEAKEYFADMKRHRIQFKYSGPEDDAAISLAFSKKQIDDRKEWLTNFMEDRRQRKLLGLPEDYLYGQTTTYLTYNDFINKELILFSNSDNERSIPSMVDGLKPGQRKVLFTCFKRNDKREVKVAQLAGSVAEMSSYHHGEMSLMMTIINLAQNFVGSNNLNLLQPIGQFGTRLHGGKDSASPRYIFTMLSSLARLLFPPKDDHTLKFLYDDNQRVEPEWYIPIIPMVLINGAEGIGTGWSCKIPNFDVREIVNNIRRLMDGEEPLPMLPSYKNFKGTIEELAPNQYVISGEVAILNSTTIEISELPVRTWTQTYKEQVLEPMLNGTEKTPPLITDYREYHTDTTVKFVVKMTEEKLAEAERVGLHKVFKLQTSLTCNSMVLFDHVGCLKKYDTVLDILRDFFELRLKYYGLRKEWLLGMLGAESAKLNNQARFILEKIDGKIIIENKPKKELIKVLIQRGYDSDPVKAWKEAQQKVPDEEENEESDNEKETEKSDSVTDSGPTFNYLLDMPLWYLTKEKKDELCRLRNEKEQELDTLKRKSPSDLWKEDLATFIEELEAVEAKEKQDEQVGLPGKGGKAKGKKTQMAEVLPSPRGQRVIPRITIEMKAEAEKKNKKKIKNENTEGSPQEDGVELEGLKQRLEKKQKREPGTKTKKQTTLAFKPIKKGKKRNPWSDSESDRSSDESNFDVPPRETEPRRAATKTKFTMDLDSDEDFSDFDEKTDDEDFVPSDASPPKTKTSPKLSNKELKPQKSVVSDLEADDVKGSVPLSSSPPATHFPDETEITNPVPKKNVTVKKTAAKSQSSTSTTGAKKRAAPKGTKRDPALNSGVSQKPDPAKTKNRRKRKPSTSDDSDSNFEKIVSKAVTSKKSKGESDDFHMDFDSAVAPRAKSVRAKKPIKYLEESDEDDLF

Compound	pIC50 (A549 [1])	pIC50 (HL-60 [2])	also measured
CC(C)[C@H](N)C(=O)NCCCC[C@H](NC(=O)[C@@H]1CCCN1C(=O)[C@H](CCCNC(=N)N)Nc1ccc(O)c2c1C(=O)c1ccccc1C2=O)C(=O)N[C@H](C(=O)O)[C@@H](C)O	4.38	–	–
CC[C@H](C)[C@H](N)C(=O)NCCCC[C@H](NC(=O)[C@@H]1CCCN1C(=O)[C@H](CCCNC(=N)N)NC(=O)c1cccc2c(=O)c3ccccc3[nH]c12)C(=O)N[C@H](C(=O)O)[C@@H](C)O ({Acridone(4-CO)}-RPK(Ile)T-OH)	< 4.00	< 4.00	–
C[C@@H](O)[C@H](NC(=O)[C@H](CCCCNC(=O)CN)NC(=O)[C@@H]1CCCN1C(=O)[C@H](CCCNC(=N)N)NC(=O)CCNc1c2ccccc2nc2cccc([N+](=O)[O-])c12)C(=O)O ({X2-βAla}-RPK(Gly)T-OH)	4.47	4.15	–
C[C@@H](O)[C@H](NC(=O)[C@H](CCCCNC(=O)CN)NC(=O)[C@@H]1CCCN1C(=O)[C@H](CCCNC(=N)N)NC(=O)c1cccc2c(=O)c3ccccc3[nH]c12)C(=O)O ({Acridone(4-CO)}-RPK(Gly)T-OH)	< 4.00	< 4.00	–
C[C@@H](O)[C@H](NC(=O)[C@H](CCCCN)NC(=O)[C@@H]1CCCN1C(=O)[C@H](CCCNC(=N)N)Nc1ccc(O)c2c1C(=O)c1ccccc1C2=O)C(=O)O	< 4.00	< 4.00	–
Cc1ccc([N+](=O)[O-])c2c(NCCCCCC(=O)N[C@@H](CCCNC(=N)N)C(=O)N3CCC[C@H]3C(=O)N[C@@H](CCCCN)C(=O)N[C@H](C(=O)O)[C@@H](C)O)c3ccccc3nc12 ({Acridin9yl(1-NO2,4-Me)-Ahx}-RPKT-OH)	4.59	4.66	–
C[C@H](N)C(=O)NCCCC[C@H](NC(=O)[C@@H]1CCCN1C(=O)[C@H](CCCNC(=N)N)Nc1ccc(O)c2c1C(=O)c1ccccc1C2=O)C(=O)N[C@H](C(=O)O)[C@@H](C)O	< 4.00	< 4.00	–
CC[C@H](C)[C@H](N)C(=O)NCCCC[C@H](NC(=O)[C@@H]1CCCN1C(=O)[C@H](CCCNC(=N)N)NC(=O)c1ccc([N+](=O)[O-])c2c(=O)c3ccccc3[nH]c12)C(=O)N[C@H](C(=O)O)[C@@H](C)O (X1-RPK(Ile)T-OH)	4.41	< 4.00	–
O=C(O)c1ccc([N+](=O)[O-])c2c(=O)c3ccccc3[nH]c12	< 4.00	< 4.00	–
CC[C@H](C)[C@H](N)C(=O)NCCCC[C@H](NC(=O)[C@@H](NC(=O)c1ccc([N+](=O)[O-])c2c(=O)c3ccccc3[nH]c12)[C@@H](C)O)C(=O)N1CCC[C@H]1C(=O)N[C@@H](CCCNC(=N)N)C(=O)O (X1-TK(Ile)PR-OH)	< 4.00	< 4.00	–
C[C@@H](O)[C@H](NC(=O)c1cccc2c(=O)c3ccccc3[nH]c12)C(=O)N[C@@H](CCCCNC(=O)CN)C(=O)N1CCC[C@H]1C(=O)N[C@@H](CCCNC(=N)N)C(=O)O ({Acridone(4-CO)}-TK(Gly)PR-OH)	< 4.00	< 4.00	–
CC[C@H](C)[C@H](N)C(=O)NCCCC[C@H](NC(=O)[C@@H]1CCCN1C(=O)[C@H](CCCNC(=N)N)NC(=O)CCCCCNc1c2ccccc2nc2c(C)ccc([N+](=O)[O-])c12)C(=O)N[C@H](C(=O)O)[C@@H](C)O ({Acridin9yl(1-NO2,4-Me)-Ahx}-RPK(Ile)T-OH)	4.33	4.63	–
Cc1ccc([N+](=O)[O-])c2c(NCCC(=O)N[C@H](C(=O)N[C@@H](CCCCNC(=O)CN)C(=O)N3CCC[C@H]3C(=O)N[C@@H](CCCNC(=N)N)C(=O)O)[C@@H](C)O)c3ccccc3nc12 ({Acridin9yl(1-NO2,4-Me)-βAla}-TK(Gly)PR-OH)	4.12	4.26	–

Now those with a higher pIC50 (A549 [1]), led by results:

pIC50 (A549 [1])	pIC50 (HL-60 [2])	Compound	also measured
4.82	4.88	Cc1ccc([N+](=O)[O-])c2c(NCCCCCC(=O)N[C@H](C(=O)N[C@@H](CCCCN)C(=O)N3CCC[C@H]3C(=O)N[C@@H](CCCNC(=N)N)C(=O)O)[C@@H](C)O)c3ccccc3nc12 ({Acridin9yl(1-NO2,4-Me)-Ahx}-TKPR-OH)	–
5.52	4.76	Cc1ccc([N+](=O)[O-])c2c(NCCCC(=O)N[C@H](C(=O)N[C@@H](CCCCNC(=O)CN)C(=O)N3CCC[C@H]3C(=O)N[C@@H](CCCNC(=N)N)C(=O)O)[C@@H](C)O)c3ccccc3nc12 ({Acridin9yl(1-NO2,4-Me)-GABA}-TK(Gly)PR-OH)	Activity (HL-60 [3]): inactive; Activity (HL-60 [4]): Active; Activity (A549 [5]): Active; Activity (A549 [6]): Active; Activity (A549 [7]): Active; Activity (HL-60 [8]): Active; Activity (HL-60 [9]): Active; Activity (HL-60 [10]): Active; Activity (HL-60 [11]): Active; Activity (HL-60 [12]): Active; Activity (A549 [13]): Active; Activity (A549 [14]): Active; Activity (A549 [15]): Active; inhibition [16]: inactive
4.80	4.80	O=C1CCC(=O)c2c1c(O)c1ccccc1c2O	inhibition [17]: Active
5.22	4.72	O=C(O)CCNc1c2ccccc2nc2cccc([N+](=O)[O-])c12	–
4.75	4.81	Cc1ccc([N+](=O)[O-])c2c(NCCCC(=O)O)c3ccccc3nc12	Activity (HL-60 [3]): Active; Activity (HL-60 [4]): Active; Activity (A549 [5]): Active; Activity (A549 [6]): Active; Activity (A549 [7]): Active; Activity (HL-60 [8]): Active; Activity (HL-60 [9]): Active; Activity (HL-60 [10]): Active; Activity (HL-60 [11]): Active; Activity (HL-60 [12]): Active; Activity (A549 [13]): Active; Activity (A549 [14]): Active; Activity (A549 [15]): Active; inhibition [16]: inactive
5.06	4.95	CC[C@H](C)[C@H](N)C(=O)NCCCC[C@H](NC(=O)[C@@H](NC(=O)CCCCCNc1c2ccccc2nc2c(C)ccc([N+](=O)[O-])c12)[C@@H](C)O)C(=O)N1CCC[C@H]1C(=O)N[C@@H](CCCNC(=N)N)C(=O)O ({Acridin9yl(1-NO2,4-Me)-Ahx}-TK(Ile)PR-OH)	–
4.85	4.49	C[C@@H](O)[C@H](Nc1ccc(O)c2c1C(=O)c1ccccc1C2=O)C(=O)N[C@@H](CCCCN)C(=O)N1CCC[C@H]1C(=O)N[C@@H](CCCNC(=N)N)C(=O)O	inhibition [17]: Active
4.73	4.76	Cc1ccc([N+](=O)[O-])c2c(NCCCCCC(=O)O)c3ccccc3nc12	–
